{"data": "Measured values from different studies", "target": "Vascular endothelial growth factor receptor 1 (FLT1, Homo sapiens, UniProt P17948)"}
{"test": "binding", "setting": "1 µM", "remaining binding [%]": 100, "SMILES": "CN(C)c1ncc(F)c(-c2cnn3ncccc23)n1"}
{"test": "cell-free assay, competition with immobilised ligand", "setting": "1 µM", "remaining binding [%]": 100, "SMILES": "O=C(Nc1cccnn1)N1CCC(=Cc2cccc(Oc3ccc(C(F)(F)F)cn3)c2)CC1"}
{"test": "binding, competition with immobilised ligand", "setting": "1 µM", "remaining binding [%]": 99, "SMILES": "C=CC(=O)N1CCC(C(=O)NCC(=O)N2CCN(c3nc(-c4cnc(N)nc4C(F)F)nc(N4CCOCC4)n3)CC2)CC1"}
{"test": "binding, competition with immobilised ligand", "setting": "10 µM", "remaining binding [%]": 71, "SMILES": "c1cncc(-c2cccc(Nc3nccc(NC4CCCCC4)n3)c2)c1"}
{"test": "cell-free assay, competition with immobilised ligand", "setting": "1 µM", "remaining binding [%]": 100, "SMILES": "O=c1nc(-c2ccccn2)sc2ccccc12"}
{"test": "binding, competition with immobilised ligand", "setting": "1 µM", "remaining binding [%]": 1.2, "SMILES": "O=C(c1ccc(Nc2ncc(Cl)c(-c3ccc(Cl)s3)n2)cc1)N1CCC(N2CCCC2)CC1"}
{"test": "cell-free assay, competition with immobilised ligand", "setting": "1 µM", "remaining binding [%]": 100, "SMILES": "O=C1CCc2cc(Nc3cc(OC4CCOCC4)c([N+](=O)[O-])cc3Cl)ccc2N1"}
{"test": "binding", "setting": "1 µM", "remaining binding [%]": 100, "SMILES": "CN(c1nccc(-c2cnn3ncccc23)n1)C1CC1"}
{"test": "cell-free assay, competition with immobilised ligand", "setting": "1 µM", "remaining binding [%]": 100, "SMILES": "COc1ccc2c(c1)O[C@@H](c1ccc(OC)c(OC)c1)C[C@H]2NC(=O)C1(c2ccc3c(c2)OC(F)(F)O3)CC1"}
{"test": "binding, competition with immobilised ligand", "setting": "1 µM", "remaining binding [%]": 100, "SMILES": "CNC(=O)[C@@H]1CC[C@@H](n2c(-c3ccc4cnccc4c3)nc3ccc(C(=O)NCc4cccc(C(N)=O)c4)cc32)C1"}
{"test": "binding", "setting": "1 µM", "remaining binding [%]": 99, "SMILES": "N[C@H]1CCN(c2nccc(-c3cnn4ncccc34)n2)C1"}
{"test": "binding, competition with immobilised ligand", "setting": "1 µM", "remaining binding [%]": 5.7, "SMILES": "O=C(NCCCN1CCOCC1)c1ccc(Nc2ncc(Cl)c(-c3ccc(Cl)s3)n2)cc1"}
{"test": "cell-free assay, competition with immobilised ligand", "setting": "1 µM", "remaining binding [%]": 100, "SMILES": "CS(=O)(=O)c1cc(C2(NC(=O)c3cncc4c3cnn4-c3ccc(F)cc3)CC2)ccn1"}
{"test": "binding, competition with immobilised ligand", "setting": "1 µM", "remaining binding [%]": 63, "SMILES": "CCN1CCN(Cc2ccc(C(=O)Nc3ccc(C)c(Oc4ccc5c(c4)CC(=O)N5)c3)cc2C(F)(F)F)CC1"}
{"test": "binding", "setting": "1 µM", "remaining binding [%]": 100, "SMILES": "CN(C)c1nccc(-c2cnc3ncccn23)n1"}
{"test": "cell-free assay, competition with immobilised ligand", "setting": "1 µM", "remaining binding [%]": 100, "SMILES": "Cc1nc(N2CC[C@@H](O)C2)ncc1-c1cc(C(F)(F)F)cc2[nH]ncc12"}
{"test": "binding", "setting": "1 µM", "remaining binding [%]": 100, "SMILES": "F[C@@H]1CCN(c2nccc(-c3cnn4ncccc34)n2)C1"}
{"test": "binding, competition with immobilised ligand", "setting": "1 µM", "remaining binding [%]": 90, "SMILES": "O=C(NCC1CCOCC1)c1n[nH]cc1NC(=O)c1c(F)cccc1F"}
{"test": "binding", "setting": "1 µM", "remaining binding [%]": 100, "SMILES": "C[C@H]1CCN(c2nccc(-c3cnn4ncccc34)n2)C1"}
{"test": "binding, competition with immobilised ligand", "setting": "1 µM", "remaining binding [%]": 4.4, "SMILES": "Cc1cnc(Nc2ccc(C(=O)N3CCC(N4CCCC4)CC3)cc2)nc1-c1cc2ccccc2s1"}
{"test": "binding", "setting": "1 µM", "remaining binding [%]": 97, "SMILES": "Cc1cnn2ncc(-c3ccnc(N(C)C)n3)c2c1"}
{"test": "binding, competition with immobilised ligand", "setting": "0.1 µM", "remaining binding [%]": 81, "SMILES": "C[C@@H](c1ccc(-n2cnc3c(N)ncnc32)cc1)N1CCc2nn(C)c(Cc3ccccc3)c2C1=O"}
